What is called IC50 is the midpoint of a concentration-inhibition curve. One may read the inhibition as the drop in the measured response relative to a control, in per cent.

The nature of data set [1]: Cytotoxicity against mouse RAW264.7 cells assessed as cell viability at IC50 by MTT assay relative to control. The class given is cell-based. As to conditions: read-out: Activity. Background: Tetrazolium assays rely on reduction of a dye to a coloured formazan, in cell work by metabolically active cells.
Data set [2] can be described thus: Cytotoxicity against mouse J774A1 cells assessed as cell viability at IC50 by MTT assay relative to control. The class given is cell-based, J774.A1. As to conditions: read-out: Activity.
Data set [3] has as its system RAW264.7. Description: Antiinflammatory activity in mouse RAW264.7 cells assessed as inhibition of LPS-induced NO production incubated for 1 hr prior to LPS challenge measured after 24 hrs by Griess method. The class given is functional, cell-based. The gist of the method: (§1)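 NO release was measured in LPS-stimulated macrophages, and IC50 values were derived from it. Data are mean ± SD of three separate experiments, each run in triplicate.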
In general terms: Nitrite, measured by Griess reagent, commonly stands in for NO production.

A short description of data set [4]: Antiinflammatory activity in mouse J774A1 cells assessed as inhibition of LPS-induced NO production incubated for 1 hr prior to LPS challenge measured after 24 hrs by Griess method. Conditions: J774.A1. It is filed as functional, cell-based. The gist of the method:
as §1

Data set [5] has as its system RAW264.7. Briefly: Antiinflammatory activity in mouse RAW264.7 cells assessed as inhibition of LPS-induced TNF-alpha production at 20 ug/ml incubated for 1 hr prior to LPS challenge measured after 6 hrs by sandwich ELISA relative to control. The class given is functional. The gist of the method: (§2)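 Compounds were tested at 20 µg/mL on LPS-stimulated cells. TNF-α and IL-1β released into the medium were quantified with an ELISA kit following the kit protocol and expressed as % inhibition. Data are mean ± SD of three separate experiments, each run in triplicate.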

Data set [6] is described as follows: Antiinflammatory activity in mouse J774A1 cells assessed as inhibition of LPS-induced TNF-alpha production at 20 ug/ml incubated for 1 hr prior to LPS challenge measured after 6 hrs by sandwich ELISA relative to control. Conditions: J774.A1. The class given is functional. The gist of the method:
as §2
Background: ELISA stands for enzyme-linked immunosorbent assay.

Data set [7] deals with RAW264.7. Description: Antiinflammatory activity in mouse RAW264.7 cells assessed as inhibition of LPS-induced IL-1beta production at 20 ug/ml incubated for 1 hr prior to LPS challenge measured after 12 hrs by sandwich ELISA relative to control. It is filed as functional. The gist of the method:
as §2

A short description of data set [8]: Antiinflammatory activity in mouse J774A1 cells assessed as inhibition of LPS-induced IL-1beta production at 20 ug/ml incubated for 1 hr prior to LPS challenge measured after 12 hrs by sandwich ELISA relative to control. The class given is functional. Conditions: J774.A1. An outline of the steps:
as §2

As to `C=C(C)[C@@H]1CC[C@]2(C)CC[C@]3(C)[C@H](CC[C@@H]4[C@@]5(C)CC/C(=N\O)C(C)(C)[C@@H]5CC[C@]43C)[C@@H]12`, the viability in data set [1] amounted to 95.7%; in data set [2] it was 93.6%. Besides, the IC50 came out at 46 µM with RAW264.7 [3] and 44.6 µM in data set [4].
`C=C(C=O)[C@@H]1CC[C@]2(C)CC[C@]3(C)[C@H](CC[C@@H]4[C@@]5(C)CC[C@H](O)C(C)(C)[C@@H]5CC[C@]43C)[C@@H]12`: the results for the viability in data set [1] and in data set [2] were 95.2% and 92.1%, respectively. For the same compound, the values for the IC50 (with RAW264.7 [3]; in data set [4]) were 42.9 µM and 37 µM, respectively.
For `C=C(C)[C@@H]1CC[C@]2(C)CC[C@]3(C)[C@H](CC[C@@H]4[C@@]5(C)CC[C@H](OC(=O)CC(C)(C)C(=O)O)C(C)(C)[C@@H]5CC[C@]43C)[C@@H]12`, the viability in data set [1] came to 87.6%; in data set [2], 83.6%. In addition, the IC50 in the data set on RAW264.7 [3] was 39.2 µM; in data set [4], 42.6 µM.
The corresponding values for `C=C(C)[C@@H]1CC[C@]2(C)CC[C@]3(C)[C@H](CC[C@@H]4[C@@]5(C)CC[C@H](N(O)c6ccccc6)C(C)(C)[C@@H]5CC[C@]43C)[C@@H]12` are 79.3%, 82.5%, 48.7 µM and 47.7 µM.
Turning to `C=C(C)[C@@H]1CC[C@]2(C)CC[C@]3(C)[C@H](CC[C@@H]4[C@@]5(C)CC[C@H](OC(=O)CCC(=O)O)C(C)(C)[C@@H]5CC[C@]43C)[C@@H]12`, the results for the viability in data set [1] and in data set [2] were 91.3% and 90.1%, respectively. The IC50 in the data set with RAW264.7 [3] was found to be 39.2 µM; in data set [4] it was 39.3 µM.
The corresponding values for `C=C(C)[C@@H]1CC[C@]2(C)CC[C@]3(C)[C@H](CC[C@@H]4[C@@]5(C)CCC(=S)C(C)(C)[C@@H]5CC[C@]43C)[C@@H]12` are 94.3%, 91.9%, 36.2 µM and 36.3 µM.
In the case of `C=C(C)[C@@H]1CC[C@]2(C)CC[C@]3(C)[C@H](CC[C@@H]4[C@@]5(C)Cc6c([nH]c7ccccc67)C(C)(C)[C@@H]5CC[C@]43C)[C@@H]12`, the viability in data set [1] worked out at 91.8%; in data set [2], 90.3%. The IC50 (in the data set with RAW264.7 [3]; in data set [4]) was 31.7 µM each time.
With `C=C(C)[C@@H]1CC[C@]2(C)CC[C@]3(C)[C@H](CC[C@@H]4[C@@]5(C)Cc6c([nH]c7ccc(C)cc67)C(C)(C)[C@@H]5CC[C@]43C)[C@@H]12`, the figures for the viability in data set [1] and in data set [2] were 89.3% and 87%, respectively. In addition, the values for the IC50 (with RAW264.7 [3]; in data set [4]) were 27.8 µM and 28.6 µM, respectively.
In the case of `C=C(C)[C@@H]1CC[C@]2(C)CC[C@]3(C)[C@H](CC[C@@H]4[C@@]5(C)Cc6c([nH]c7c(C)ccc(C)c67)C(C)(C)[C@@H]5CC[C@]43C)[C@@H]12`, the viability in data set [1] stood at 93.2%; in data set [2], 91.5%. Besides, the inhibition at 20 µg/mL in the data set with RAW264.7 [5] amounted to 32.8%; in data set [6], 31.1%; in the data set on RAW264.7 [7], 22.8%; in data set [8], 17.2%. The IC50 was 25.9 µM in the data set with RAW264.7 [3] and 23.2 µM in data set [4].
For `C=C(C)[C@@H]1CC[C@]2(C)CC[C@]3(C)[C@H](CC[C@@H]4[C@@]5(C)Cc6c([nH]c7c(CC)cccc67)C(C)(C)[C@@H]5CC[C@]43C)[C@@H]12`, the viability in data set [1] came to 91.5%; in data set [2], 91.7%. In addition, the inhibition at 20 µg/mL with RAW264.7 [5] was determined as 39.1%; in data set [6] it was 29.4%; in the data set with RAW264.7 [7], 11.4%; in data set [8], 10.1%. The IC50 in the data set with RAW264.7 [3] amounted to 30.6 µM; in data set [4], 28.6 µM.
Regarding `C=C(C)[C@@H]1CC[C@]2(C)CC[C@]3(C)[C@H](CC[C@@H]4[C@@]5(C)Cc6c([nH]c7ccc(F)cc67)C(C)(C)[C@@H]5CC[C@]43C)[C@@H]12`, the viability in data set [1] worked out at 95.2%; in data set [2] it was 92.1%. For the same compound, the IC50 (with RAW264.7 [3]; in data set [4]) was 41.7 µM throughout.
As to `C=C(C)[C@@H]1CC[C@]2(C)CC[C@]3(C)[C@H](CC[C@@H]4[C@@]5(C)Cc6c([nH]c7ccc(Cl)cc67)C(C)(C)[C@@H]5CC[C@]43C)[C@@H]12`, the viability in data set [1] came to 93.3%; in data set [2] it was 92.7%. In addition, the IC50 with RAW264.7 [3] worked out at 35.6 µM; in data set [4], 33.2 µM.
Turning to `C=C(C)[C@@H]1CC[C@]2(C)CC[C@]3(C)[C@H](CC[C@@H]4[C@@]5(C)Cc6c([nH]c7ccc(Br)cc67)C(C)(C)[C@@H]5CC[C@]43C)[C@@H]12`, the viability came to 91.4% in data set [1] and 90.8% in data set [2]. The inhibition at 20 µg/mL in the data set on RAW264.7 [5] was found to be 39.2%; in data set [6] it was 31.5%; with RAW264.7 [7] it was 19.7%; in data set [8], 16.2%. Moreover, the IC50 in the data set on RAW264.7 [3] stood at 23.9 µM; in data set [4] it was 18.4 µM.
In the case of `C=C(C)[C@@H]1CC[C@]2(C)CC[C@]3(C)[C@H](CC[C@@H]4[C@@]5(C)Cc6c([nH]c7ccc(I)cc67)C(C)(C)[C@@H]5CC[C@]43C)[C@@H]12`, the results for the viability in data set [1] and in data set [2] were 95.2% and 93.3%, respectively. Also, the inhibition at 20 µg/mL was found to be 42.3% in the data set on RAW264.7 [5], 37% in data set [6], 22.9% in the data set on RAW264.7 [7] and 17.3% in data set [8]. In addition, the figures for the IC50 (in the data set on RAW264.7 [3]; in data set [4]) were 22.6 µM and 25.2 µM, respectively.
As for `C=C(C)[C@@H]1CC[C@]2(C)CC[C@]3(C)[C@H](CC[C@@H]4[C@@]5(C)Cc6nccnc6C(C)(C)[C@@H]5CC[C@]43C)[C@@H]12`, the figures for the viability in data set [1] and in data set [2] were 95.2% and 93.3%, respectively. In addition, the 50% inhibitory concentration (IC50) (in the data set on RAW264.7 [3]; in data set [4]) was 32.4 µM each time.
Turning to `C=C(C)[C@@H]1CC[C@]2(C)CC[C@]3(C)[C@H](CC[C@@H]4[C@@]5(C)CC[C@H](OC(C)=O)C(C)(C)[C@@H]5CC[C@]43C)C12` (single isomer, unassigned) [LUPENYL ACETATE], the viability in data set [1] stood at 80.3%; in data set [2], 83.5%. The IC50 was found to be 36.7 µM with RAW264.7 [3] and 33.2 µM in data set [4].
Consider `COc1cc(/C=C/C(=O)CC(=O)/C=C/c2ccc(O)c(OC)c2)ccc1O` [CURCUMIN], for which the IC50 worked out at 11 µM in the data set with RAW264.7 [3] and 18.5 µM in data set [4].
Take `COC(=O)[C@@H](N)CCCNC(=N)N[N+](=O)[O-]` [L-NAME]: the figures for the concentration for half-maximal inhibition (IC50) (with RAW264.7 [3]; in data set [4]) were 69.2 µM and 73.2 µM, respectively.
In the case of `C=C(C)[C@@H]1CC[C@]2(C)CC[C@]3(C)[C@H](CC[C@@H]4[C@@]5(C)CCC(=O)C(C)(C)[C@@H]5CC[C@]43C)[C@@H]12` [LUPENONE], the figures for the viability in data set [1] and in data set [2] were 89.6% and 87.7%, respectively. Further, the IC50 with RAW264.7 [3] is 38.5 µM; in data set [4], 38.8 µM.
Take `C=C(C)[C@@H]1CC[C@]2(C)CC[C@]3(C)[C@H](CC[C@@H]4[C@@]5(C)CC[C@H](O)C(C)(C)[C@@H]5CC[C@]43C)[C@@H]12` [LUPEOL]: the values for the viability in data set [1] and in data set [2] were 87.3% and 88.3%, respectively. Moreover, the IC50 amounted to 37.3 µM in the data set on RAW264.7 [3] and 34.5 µM in data set [4].

The values above are taken from ChEMBL document CHEMBL3352443, “Synthesis of new heterocyclic lupeol derivatives as nitric oxide and pro-inflammatory cytokine inhibitors” (Bioorg Med Chem Lett, 2014).
